Test results taken from publication PMC10798254 (Indian Journal of Nuclear Medicine : IJNM : The Official …, 2023).
Values belong to the compound of their own block, whether it stands above or below them.

What was measured:
[1] = RCP of 68Ga-FAPI over time by TLC and HPLC; type: physicochemical
How it was run: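 Radiolabelled yield and RCP of the product were assessed by gradient HPLC and by TLC, using 0.1M sodium citrate and 50% acetonitrile as solvents. Physical appearance, pH and colour were also checked.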

[2] = Stability of 68Ga-FAPI till 4 hrs by ITLC; type: physicochemical
U87 = settings: temozolomide sensitive line; stated in methods, ref not given; cited from earlier work
LN18 = settings: temozolomide resistant line; stated in methods, ref not given; cited from earlier work
Glioblastoma multiforme = experiment: [64Cu]CuCl2 PET in glioblastoma multiforme; type: in vivo, patients
carcinoma prostate = experiment: Detection of metastatic disease in carcinoma prostate, PET-CT; type: in vivo, patients; settings: for detection rate, lymph nodes: 50 patients, head-to-head; for detection rate, skeletal metastases / detection rate, soft tissue metastases: in vivo
RGD binding integrins = type: in vivo, patients
CXCR4 receptors [3] = target: T1, CXCR4 receptors (Homo sapiens, UniProt P61073); type: in vivo, patients
T1 sequence (P61073 whole entry): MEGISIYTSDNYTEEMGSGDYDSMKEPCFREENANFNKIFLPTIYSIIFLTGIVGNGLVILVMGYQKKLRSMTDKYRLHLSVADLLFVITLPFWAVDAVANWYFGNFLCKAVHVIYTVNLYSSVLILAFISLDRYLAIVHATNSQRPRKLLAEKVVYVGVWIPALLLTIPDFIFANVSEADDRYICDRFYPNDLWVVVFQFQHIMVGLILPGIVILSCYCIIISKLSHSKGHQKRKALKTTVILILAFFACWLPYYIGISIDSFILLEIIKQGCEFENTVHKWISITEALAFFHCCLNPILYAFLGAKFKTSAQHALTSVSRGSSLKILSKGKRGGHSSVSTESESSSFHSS

CXCR4 receptors [4] = target: T1, CXCR4 receptors; set-up: species or system patients; settings: in vivo
QG56 (wild-type EGFR) = experiment: Methylene blue IC50 assay; type: cell-based; settings: Homo sapiens, QG-56
NCI-H3255 = experiment: Methylene blue IC50 assay; type: cell-based; settings: Homo sapiens
HCC827 = experiment: Methylene blue IC50 assay; type: cell-based; settings: Homo sapiens
NCI-H1975 = experiment: Methylene blue IC50 assay; type: cell-based; settings: Homo sapiens
[5] = system: mCRPC with liver metastases; experiment: [177Lu]Lu-PSMA-617 in mCRPC with liver metastases; type: in vivo, patients
B16F10 cells = experiment: Cell binding; type: cell-based; settings: plateau after 30 minutes
melanoma tumor (B16F10) = experiment: In-vivo biodistribution; set-up: species or system C57BL6 mice; settings: mouse
[6] = Biodistribution and dosimetry of 177Lu-DOTA-rituximab; type: in vivo, patients
How it was run: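 22 patients received a diagnostic administration, mean 288.6 MBq. Blood clearance, organ residence times and effective half-life were derived. Whole-body and organ (liver, spleen, kidneys, bone marrow) absorbed doses were expressed per MBq using OLINDA/EXM v2.1.1.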

HeLa cells (PDL-1) = experiment: Cell binding; type: cell-based, human; settings: plateau after 30 minutes
HeLa xenograft = experiment: In-vivo biodistribution; set-up: species or system SCID mice; settings: mouse
medullary thyroid cancer = experiment: 131I-mIBG therapy of medullary thyroid cancer; type: in vivo, patients
How it was run: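 131I-mIBG given as dose-adjusted intravenous infusions in 100 ml 0.9% sodium chloride by syringe pump over 3 hours, at 30.5 to 120 mCi per dose. Twenty-three therapy doses in total, 1–4 per patient.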

[7] = system: metastatic pheochromocytoma and paraganglioma; experiment: I-131 MIBG therapy of metastatic pheochromocytoma and paraganglioma; type: in vivo, patients
[8] = In-vitro stability of 99mTc-glibenclamide; type: physicochemical; settings: solution in PEG 400, ethanol, DMSO stored at 2-8 C, without lyophilization
kidney = experiment: Effect of probenecid on renal uptake of 68Ga-DOTATATE and 68Ga-PSMA11; type: in vivo, Wistar rats; settings: control versus experimental groups
[9] = system: estrogen receptor-positive (ER+) tumors; experiment: Tumor localization of 99mTc-; type: in vivo
[10] = system: metastatic prostate cancer; experiment: 99mTc-PSMA SPECT/CT vs 68Ga-PSMA PET/CT lesion detection; type: in vivo, patients
How it was run: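 61 male patients with metastatic prostate cancer (mean age 67 ± 7.82 years) received i.v. 99mTc-PSMA, mean 12.82 ± 1.15 mCi. Anterior and posterior whole-body images were taken at 2.0 and 4.0 h on a dual-head gamma camera (matrix 256×1024, 12 cm/min). Lesion counts were compared against 68Ga-PSMA.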

BIRADS-V breast lesions = experiment: 99mTc-MDM scintimammography; type: in vivo, patients
How it was run: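 For labelling, 15–20 mCi sodium pertechnetate was added to the kit vial and made up to 1.5 ml with 0.9% NaCl. It was incubated 15–20 min, then 0.22 µm filtered. 15–20 mCi was injected i.v. under the gamma camera. Spot views (anterior/posterior and lateral prone) were taken at 10, 60 and 180 min, and uptake mean and SD calculated at each time.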

amyloid-beta (Aβ42) = amyloid-beta (Aβ42) (Homo sapiens, UniProt P05067); experiment: Binding to synthetic Aβ42 peptide and molecular modeling; settings: compared to monomeric counterparts
Sequence of amyloid-beta (Aβ42) (P05067 672-713): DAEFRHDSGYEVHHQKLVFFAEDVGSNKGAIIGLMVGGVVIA

[11] = system: peripheral blood lymphocytes; experiment: Cytokinesis block micronuclei assay after therapeutic 131I; type: in vivo, patients
How it was run: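 Blood was drawn from 18 thyroid cancer patients before and 72 hrs after a single oral therapeutic 131I dose (5.7 ± 2.1 GBq). Nine healthy volunteers served as controls. Samples were run by standard cytokinesis-block micronucleus protocol, scoring MN, NBUDs and NBR per 1000 binucleate PBLs.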

thyroid remnant = experiment: 131I remnant ablation in differentiated thyroid cancer; type: in vivo, patients
[12] = system: papillary thyroid carcinoma; experiment: Empirical radioiodine therapy in papillary thyroid carcinoma; type: in vivo, patients; settings: of 100
How it was run: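 100 papillary thyroid carcinoma patients received 1–3 empirical radioiodine ablations and were followed from 6 months to 12 years. Histologies were classical, follicular, oncocytic, tall cell and microcarcinoma. Disease status was judged from serum thyroglobulin trend during follow-up.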

- RCP by TLC ([1]; 0.1M Na citrate, 30 min): 98.84±0.7%
- RCP by TLC ([1]; 0.1M Na citrate, 1 h): 98.27±0.81%
- RCP by TLC ([1]; 0.1M Na citrate, 2 h): 97.18±1.5%
- RCP by TLC ([1]; 50% acetonitrile, 30 min): 98.24±0.86%
- RCP by TLC ([1]; 50% acetonitrile, 1 h): 97.84±0.98%
- RCP by TLC ([1]; 50% acetonitrile, 2 h): 96.89±1.1%
- RCP by HPLC ([1]; 30 min): 100%
- RCP by HPLC ([1]; 1 h): 100%
- RCP by HPLC ([1]; 2 h): 100%
- stability (RCP) at 4 hrs [2]: 96.31%
Compound: N#C[C@@H]1CC(F)(F)CN1C(=O)CNC(=O)c1ccnc2ccc(OCCCN3CCN(C(=O)CN4CCN(CC(=O)[O-])CCN(CC(=O)[O-])CCN(CC(=O)[O-])CC4)CC3)cc12.[68Ga+3] [68Ga-DOTA-FAPI04]

Compound: Cn1nnc2c(C(N)=O)ncn2c1=O [temozolomide]
- IC50 (U87): 10000 to 100000 nM
- IC50 (LN18): 400000 to 500000 nM

- SUVmax (Glioblastoma multiforme; first imaging, 2 patients): 1.12
Compound: [64Cu+2].[Cl-].[Cl-] [^64CuCl2, 64-copper chloride]
- tolerability (Glioblastoma multiforme; in vivo): well-tolerated
- detection rate, lymph nodes (carcinoma prostate): 79%
- detection rate, skeletal metastases (carcinoma prostate): 77.3%
- detection rate, soft tissue metastases (carcinoma prostate): 80.6%

- overall sensitivity (RGD binding integrins; in vivo): 92.86%
- overall specificity (RGD binding integrins; in vivo): 100%
- skeletal metastatic lesions seen (RGD binding integrins; of 23): 78.26%
- patients positive for the disease (RGD binding integrins; of 30): 86.66%
- soft tissue lesions seen (RGD binding integrins; of 47): 100%
- lung lesions seen (RGD binding integrins; of 130): 90%
- lesions with uptake (RGD binding integrins; of 200 lesions): 91%
- increase in mean SUVmax, PD (CXCR4 receptors [3]; n = 3): 9.8%
- percent decrease in mean SUVmax, VGPR (CXCR4 receptors [3]; n = 6): 68.8%
- percent decrease in mean SUVmax, CR (CXCR4 receptors [3]; n = 9): 78.6%
- percent decrease in mean SUVmax, PR (CXCR4 receptors [3]; n = 12): 43.3%
- lesions with increased tracer uptake (CXCR4 receptors [4]): 55 lesions
Compound: ^18F-FDG

- IC50 (QG56 (wild-type EGFR)): 1800 nM
- IC50 (HCC827): 2 nM
Compound: C=CC(=O)Nc1cc(Nc2nccc(-c3cn(C)c4ccccc34)n2)c(OC)cc1N(C)CCN(C)C [Osimietinib, Osimertinib]

Compound: [^177Lu]Lu-PSMA-617
- Grade 3 anemia ([5]; 2/18 patients): 11.1%
- ORR ([5]; 4/14 patients): 28.6%
- best PSA-RR (PSA decline of ≥50%) ([5]; 4/16 patients, median cumulative 11.1 GBq over 1-7 cycles): 25%
- median OS ([5]; 95% CI: 11.5-14.5): 13.0 months

Compound: [^177Lu]Lu-DOTA-Bevacizumab
- binding in cells (B16F10 cells): Approximately 32 ± 3%
- accumulation in tumor (melanoma tumor (B16F10)): 8.2 ± 2.7 % ID/g

Compound: ^177Lu-DOTA-rituximab
- effective half-life ([6]; 22 patients): 104.5 ± 22 h
- mean WB radiation absorbed dose ([6]; OLINDA/EXM): 0.208 ± 0.03 mGy/MBq
- mean WB effective dose ([6]; in vivo): 0.196 ± 0.05 mGy/MBq
- mean radiation absorbed dose, bone marrow ([6]; in vivo): 0.136 ± 0.02
- mean radiation absorbed dose, kidneys ([6]; in vivo): 1.01 ± 0.42 mGy/MBq
- mean radiation absorbed dose, liver ([6]; in vivo): 0.613 ± 0.21 mGy/MBq
- mean radiation absorbed dose, spleen ([6]; in vivo): 1.68 ± 2 mGy/MBq

Compound: [^90Y]Y-CHX-A”-DTPA-Bevacizumab
- binding in cells (B16F10 cells): Approximately 32 ± 3%
- accumulation in tumor (melanoma tumor (B16F10)): 8.2 ± 2.7 % ID/g

Compound: O=C([O-])CN(CCN(CC(=O)[O-])Cc1cc(CCC(=O)NCCCCCC(=O)NCCCC[C@H](NC(=O)N[C@@H](CCC(=O)O)C(=O)O)C(=O)O)ccc1[O-])Cc1cc(CCC(=O)O)ccc1[O-].[68Ga+3].[OH3+] [^68Ga-PSMA-11]
- detection rate, lymph nodes (carcinoma prostate): 99%
- detection rate, skeletal metastases (carcinoma prostate): 99%
- detection rate, soft tissue metastases (carcinoma prostate): 85.4%

Compound: [^90Y]Y-CHX-A”-DTPA-Atezolizumab
- binding with cells (HeLa cells (PDL-1)): ~ 18 ± 3.5%
- retention in the tumor (HeLa xenograft): 5.2 ± 2.5 % ID/gm

Compound: N=C(N)NCc1cccc([131I])c1 [I-131 MIBG, Metaiodobenzylguanidine]
- calcitonin levels remained stable (medullary thyroid cancer; 30.5 to 120 mCi per dose, 1-4 doses): 8/13
- calcitonin levels progressed (medullary thyroid cancer; in vivo): 5/13
- regression on repeat mIBG scans (medullary thyroid cancer; in vivo): 3/12
- side effects (medullary thyroid cancer; in vivo): no reported side effects
- immediate side effect post therapy ([7]; 20 patients): only one patient experienced severe vomiting
- patients with symptomatic relief ([7]; in vivo): 70%
- progressive disease ([7]; in vivo): 9/20
- partial response ([7]; ~100mCi i.v. per therapy): 11/20

- period for which solubilized drug solution was labeled efficiently [8]: 2 months
Compound: COc1ccc(Cl)cc1C(=O)NCCc1ccc(S(=O)(=O)NC(=O)NC2CCCCC2)cc1 [GBD, Glibenclamide]

- change in kidney excretion pattern (kidney): no significant change
Compound: CCCN(CCC)S(=O)(=O)c1ccc(C(=O)O)cc1 [probenecid, Probenecid]

- T/M ratio ([9]; at 2.0 hours): 1.11 ± 0.34
- increase in tumor localization ([9]; in vivo): fivefold
Compound: CC12CCC3c4ccc(O)cc4CCC3C1CCC2(O)c1cn(CCNC(=O)CN(CCN(CCN(CC(=O)O)CC(=O)NCCn2cc(C3(O)CCC4C5CCc6cc(O)ccc6C5CCC43C)nn2)CC(=O)O)CC(=O)O)nn1 (stereo not drawn) [^99mTc[(EST)2DT], 5,8-bis(carboxymethyl)-13-(4-(3,17-dihydroxy-13-methyl-7,8,9,11,12,13,14,15,16,17-decahydro-6H-cyclopenta[α]phenanthren-17-yl)-1H-1,2,3-triazol-1-yl)-2-(2-(2-(4-(3,17-dihydroxy-13-methyl-7,8,9,11,12,13,14,15,16,17-decahydro-6H-cyclopenta[α]phenanthren-17-yl)-1H-1,2,3-triazol-1-yl)ethylamino)-2-oxoethyl)-10-oxo-2,5,8,11-tetraazatridecane-1-carboxylic acid, metal not drawn]

Compound: O=C([O-])CN(CCN(CC(=O)[O-])Cc1cc(CCC(=O)NCCCCCC(=O)NCCCC[C@H](NC(=O)N[C@@H](CCC(=O)O)C(=O)O)C(=O)O)ccc1[O-])Cc1cc(CCC(=O)O)ccc1[O-].[68Ga+3].[OH3+] [^68Ga-PSMA]
- pelvic lesions detected ([10]; 61 patients): 341 lesions
- extra pelvic distant metastatic lesions detected ([10]; in vivo): 237 lesions
- total lesions detected ([10]; in vivo): 578 lesions

- mean Tu:Bkg ratio (BIRADS-V breast lesions; Prone Lateral, 10min): 1.89 ± 0.578
- mean Tu:Bkg ratio (BIRADS-V breast lesions; Prone Lateral, 1hr): 1.95 ± 0.717
- mean Tu:Bkg ratio (BIRADS-V breast lesions; Prone Lateral, 3hrs): 2.059 ± 0.728
- mean Tu:Bkg ratio (BIRADS-V breast lesions; anterior view, 10min): 2.606 ± 0.601
- mean Tu:Bkg ratio (BIRADS-V breast lesions; anterior view, 3hrs): 3.04 ± 1.114
Compound: DTPA-bis-methionine [^99mTc-MDM]

Compound: CN(CCOc1ccc(C(=O)/C=C/c2ccc(N(C)C)cc2)cc1)CCOc1ccc(C(=O)/C=C/c2ccc(N(C)C)cc2)cc1 [¹¹C-(Chal)2DEA-Me, (2E,2′E)-1,1′-((((methylazanediyl)bis(ethane-2,1-diyl))bis(oxy))bis(4,1-phenylene))bis(3-(4-(dimethylamino)phenyl)prop-2-en-1-one)]
- binding affinity (amyloid-beta (Aβ42)): superior binding affinity compared to monomeric counterparts

Compound: [131IH] [radioiodine]
- NBUDS /1000 BN PBLs post exposure ([11]; 72 hrs after 5.7 ± 2.1 GBq, Pre 7.4 ± 5.3, n = 18): 11.9 ± 7.2
- NBR /1000 BN PBLs post exposure ([11]; 72 hrs after exposure, Pre 5.7 ± 4.4): 14.4 ± 8.1
- successful remnant ablation (thyroid remnant; baseline S Tg <12.3): 84.1%
- successful remnant ablation (thyroid remnant; baseline S Tg more than 12.3): 21.2%
- patients with successful ablation in a single dose (thyroid remnant; of 383, 70.3 ± 33.6 mCi): 251 patients
- progression post empirical therapy [12]: Fifty-two
- regression of disease (decreasing serum thyroglobulin) [12]: 38 patients
